The source of these data is ChEMBL document CHEMBL1123938, “Synthesis and biological studies of iodinated (127/125I) derivatives of rhodamine 123” (1987).

Several values for one entry are separate records, joined by “and”; a condition that tells them apart may be missing. Equal values may be shown once.

The species named for one assay is Cricetulus griseus. The assay is described as follows: Extra cellular concentration of radiolabeled compound was determined in chinese hamster V79 lung fibroblasts. It counts as functional. In short, it runs like this: (§1)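 V79 Chinese hamster lung fibroblasts or human PC3 prostate adenocarcinoma cells, grown at 37 °C in MEM with 15% fetal calf serum. Log-phase cells were trypsinized and suspended at 2 × 10⁵/mL in calcium-free MEM, then preincubated 4 h at 37 °C on a roller. Carrier-free ¹²⁵I-labelled dihydrorhodamine derivative was added and incubated 2 h at 37 °C. Cell radioactivity was measured by microfuge; intracellular concentration was derived from Coulter-measured cell volumes.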

Another assay has as its system PC-3. In words: Extra cellular concentration of radiolabeled compound was determined in human prostate PC3 adenocarcinoma cells. It counts as functional, cell-based. An outline of the steps:
as §1

The nature of assay [1]: Ratio of pCi/cell cellular uptake to uCi/mL cellular uptake. The assay is classed as functional.

As to `COC(=O)c1ccccc1C1c2cc(I)c(N)cc2Oc2c1cc(I)c(N)c2I` (stereo unspecified), the Concentration is 1.3 uCi ml-1 in the assay listed under Cricetulus griseus and 1.15 uCi ml-1 in the assay on PC-3. For the same compound, the Ratio in assay [1] was 0.152 and 0.348.
With `COC(=O)c1ccccc1C1c2ccc(N)cc2Oc2cc(N)c(I)cc21` (stereo unspecified), the Concentration is 0.956 uCi ml-1 in the assay filed under Cricetulus griseus and 0.937 uCi ml-1 with PC-3.
The corresponding values for `COC(=O)c1ccccc1C1c2ccc(N)cc2Oc2c1ccc(N)c2I` (stereo unspecified) are 1.27 uCi ml-1 and 1.2 uCi ml-1.
On to `COC(=O)c1ccccc1C1c2cc(I)c(N)cc2Oc2cc(N)c(I)cc21`, for which the values for the Concentration in the assay filed under Cricetulus griseus and in the assay with PC-3 were 0.97 uCi ml-1 and 0.883 uCi ml-1, respectively.
The corresponding values for `COC(=O)c1ccccc1C1c2cc(I)c(N)cc2Oc2c1ccc(N)c2I` (stereo unspecified) are 1.64 uCi ml-1 and 1.35 uCi ml-1.
